Results reported in ChEMBL document CHEMBL3232705, “Discovery of isoquinolinone indole acetic acids as antagonists of chemoattractant receptor homologous molecule expressed on Th2 cells (CRTH2) for the treatment of allergic inflammatory diseases” (J Med Chem, 2014).
Calls of active or inactive are those of the source. The rule behind the calls is not given here.

Tests used:
Salmonella typhimurium = assay: Genotoxicity in Salmonella typhimurium by AMES test; assay type: toxicity, organism-based; details: salmonella enterica subsp. enterica serovar typhimurium
Cytochrome P450 1A2 = molecular target: T1, Cytochrome P450 1A2 (Homo sapiens, UniProt P05177); assay: Inhibition of CYP1A2 (unknown origin); assay type: ADME
T1 sequence (P05177 whole entry): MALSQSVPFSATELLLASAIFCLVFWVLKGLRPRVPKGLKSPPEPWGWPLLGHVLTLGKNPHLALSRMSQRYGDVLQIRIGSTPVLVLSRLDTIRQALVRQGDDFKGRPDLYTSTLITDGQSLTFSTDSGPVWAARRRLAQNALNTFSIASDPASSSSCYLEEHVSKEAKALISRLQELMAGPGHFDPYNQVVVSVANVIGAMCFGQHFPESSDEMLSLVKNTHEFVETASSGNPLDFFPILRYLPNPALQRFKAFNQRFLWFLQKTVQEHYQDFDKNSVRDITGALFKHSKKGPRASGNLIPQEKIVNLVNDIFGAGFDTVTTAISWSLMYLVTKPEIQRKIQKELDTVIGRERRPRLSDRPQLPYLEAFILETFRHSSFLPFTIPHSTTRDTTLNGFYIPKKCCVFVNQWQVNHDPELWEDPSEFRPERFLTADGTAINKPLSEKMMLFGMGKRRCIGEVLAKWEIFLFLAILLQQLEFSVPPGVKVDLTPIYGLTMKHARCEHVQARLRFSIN

Ovis aries [1] = assay: Inhibition of allergen-induced mucociliary clearance in sheep assessed as tracheal mucus velocity at 3 mg/kg, iv measured at 4 hrs (reference value: 47%); assay type: functional; details: Trachea
How it was run: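 Five sheep received 3 mg/kg iv around allergen challenge. Tracheal mucus velocity measured at 4 h and 8 h and expressed as % of baseline.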

Ovis aries [2] = assay: Inhibition of Ascaris-induced airway bronchoconstriction in sheep assessed as inhibition of early phase allergic airway bronchoconstriction at 3 mg/kg, iv bid; assay type: functional, organism-based; set-up: dose 3 mg/kg
Cavia porcellus = assay: Antiallergic activity in ovalbumin-induced allergic lung inflammation Hartley guinea pig model assessed as total cellularity in bronchoalveolar lavage fluid at 20 mg/kg, po administered 1 hr before and 6 hrs after ovalbumin challenge measured after 24 hrs; assay type: functional, organism-based; set-up: dose 20 mg/kg
How it was run: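 Female Hartley guinea pigs (375–425 g) sensitized ip on days 1 and 5 with 100 μg OVA plus 100 mg aluminum hydroxide in PBS, then challenged on day 15 with aerosolized 0.01% OVA for 60 min. Dosed orally 1 h before and 6 h after challenge; vehicle was Tween 80 in cherry syrup. On day 16, lungs lavaged with 2 × 10 mL PBS. Total cells counted by hemocytometer; differentials from stained cytospins. Unpaired t test.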

Mus musculus [3] = assay: Antiallergic activity in house dust mite-induced allergic airway disease BALB/c mouse model assessed as reduction in macrophage level in bronchoalveolar lavage fluid at 40 mg/kg, po after 72 hrs of HDM challenge; assay type: functional, organism-based; set-up: dose 40 mg/kg; details: Lung
How it was run: (§1)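 BALB/c mice given house dust mite intratracheally via a catheter passed through the vocal cords. Test article 40 mg/kg orally once daily; dexamethasone 1 mg/kg ip once daily as reference. Total and differential BAL cells (eosinophils, macrophages, lymphocytes, neutrophils) counted 72 h after HDM challenge. Mean ± SEM, Mann–Whitney U test.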

Mus musculus [4] = assay: Antiallergic activity in house dust mite-induced allergic airway disease BALB/c mouse model assessed as reduction in airway inflammation at 40 mg/kg, po qd after 17 days; assay type: functional, organism-based; set-up: dose 40 mg/kg; how it was run: as §1
[5] = Cmax in dog at 10 mg/kg, po; assay type: ADME, organism-based, Canis lupus familiaris; set-up: dose 10 mg/kg, route oral; details: in vivo
How it was run: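 Single intravenous dose of 2 mg/kg and single oral dose of 10 mg/kg, given separately, in rat, dog and monkey. Clearance and half-life taken from the iv arm; Cmax from the oral arm.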

[6] = Volume of distribution at steady state in dog at 2 mg/kg, iv; assay type: ADME, organism-based, Canis lupus familiaris; set-up: dose 2 mg/kg, route intravenous; details: in vivo, read-out: Vdss

Cc1c(-c2cn(C(C)C)c(=O)c3ccccc23)c2cc(F)ccc2n1CC(=O)O
Activity (Salmonella typhimurium): Non-toxic
IC50 (Cytochrome P450 1A2): > 100 µM
inhibition in vivo at 3 mg/kg (Ovis aries [1]): 70%
inhibition (Ovis aries [2]): inactive
inhibition (Cavia porcellus): Active
inhibition (Mus musculus [3]): inactive
inhibition (Mus musculus [4]): Active
Cmax [5]: 2010 ng/mL
Vd [6]: 0.7 L/kg
